Reference: ChEMBL document CHEMBL3244146, “Pyranenamines: a new series of antiallergic compounds” (1979)

How the values were obtained:
[1] = Antiallergic activity in passively sensitized rhesus monkey lungs assessed as inhibition of antigen-induced histamine release at 1 x 10^-4 M by fluorometric analysis relative to control; format: functional, Macaca mulatta, Lung
Procedure, shortened: (§1)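 Passively sensitized fragmented lung from a young adult male rhesus monkey, challenged with IgE-antihuman IgE; histamine release measured fluorometrically and SRS-A estimated by guinea pig ileum bioassay; inhibition relative to control; replicates given as number of separate lung preparations.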

[2] = Antiallergic activity in passively sensitized rhesus monkey lungs assessed as inhibition of antigen-induced histamine release at 1 x 10^-5 M by fluorometric analysis relative to control; format: functional, Macaca mulatta, Lung; procedure, shortened: as §1
[3] = Antiallergic activity in passively sensitized rhesus monkey lungs assessed as inhibition of antigen-induced slow reacting substance of anaphylaxis release at 1 x 10^-4 M relative to control; format: functional, Macaca mulatta, Lung; procedure, shortened: as §1
[4] = Antiallergic activity in passively sensitized rhesus monkey lungs assessed as inhibition of antigen-induced slow reacting substance of anaphylaxis release at 1 x 10^-5 M relative to control; format: functional, Macaca mulatta, Lung; procedure, shortened: as §1
Rattus norvegicus [5] = test: Antiallergic activity in iv dosed rat assessed as inhibition of egg albumin-induced passive cutaneous anaphylaxis treated for 30 secs followed by egg albumin-challenge measured after 30 mins; format: functional; conditions: 0.5 h, read-out: ID50 (the source's name)
Rattus norvegicus [6] = test: Antiallergic activity in po dosed rat assessed as inhibition of egg albumin-induced passive cutaneous anaphylaxis treated for 15 mins followed by egg albumin-challenge measured after 30 mins; format: functional; conditions: read-out: ID50 (the source's name)
Procedure, shortened: (§2)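 Oral PCA in rats: intradermal antiserum at four back sites (dose giving ~12×12 mm wheal), compound po 48 h later, 15 min before iv challenge with 0.5 mL saline containing 5 mg Evans blue plus 5 mg egg albumin; skin bluing read 30 min after challenge on two axes per wheal; six rats per dose versus ≥6 vehicle controls; percent inhibition from mean wheal size, one-sided t test.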

Rattus norvegicus [7] = test: Antiallergic activity in rat assessed as inhibition of egg albumin-induced passive cutaneous anaphylaxis at 10 mg/kg, iv treated for 30 secs followed by egg albumin-challenge measured after 30 mins relative to control; format: functional; conditions: 0.5 h
Rattus norvegicus [8] = test: Antiallergic activity in rat assessed as inhibition of egg albumin-induced passive cutaneous anaphylaxis at 5 mg/kg, iv treated for 30 secs followed by egg albumin-challenge measured after 30 mins relative to control; format: functional; conditions: 0.5 h
Lung [9] = test: Antiallergic activity in passively sensitized albino rat lungs assessed as inhibition of antigen-induced histamine release at 1 x 10^-5 M by fluorometric analysis relative to control; format: functional
Procedure, shortened: (§3)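 Fragmented lung from adult male Charles River albino rats, passively sensitized, then antigen-challenged with compound present; released histamine measured fluorometrically; inhibition reported relative to control, with replicate count given as number of separate lung preparations.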

Lung [10] = test: Antiallergic activity in passively sensitized albino rat lungs assessed as inhibition of antigen-induced histamine release at 1 x 10^-6 M by fluorometric analysis relative to control; format: functional; procedure, shortened: as §3
Rattus norvegicus [11] = test: Antiallergic activity in rat assessed as inhibition of egg albumin-induced passive cutaneous anaphylaxis at 0.5 mg/kg, iv treated for 30 secs followed by egg albumin-challenge measured after 30 mins relative to control; format: functional; conditions: 0.5 h
Rattus norvegicus [12] = test: Antiallergic activity in rat assessed as inhibition of egg albumin-induced passive cutaneous anaphylaxis at 25 mg/kg, po treated for 15 mins followed by egg albumin-challenge measured after 30 mins relative to control; format: functional; procedure, shortened: as §2
Rattus norvegicus [13] = test: Antiallergic activity in rat assessed as inhibition of egg albumin-induced passive cutaneous anaphylaxis at 50 mg/kg, po treated for 15 mins followed by egg albumin-challenge measured after 30 mins relative to control; format: functional; procedure, shortened: as §2
Lung [14] = test: Antiallergic activity in passively sensitized albino rat lungs assessed as inhibition of antigen-induced histamine release at 1 x 10^-7 M by fluorometric analysis relative to control; format: functional; procedure, shortened: as §3
Lung [15] = test: Antiallergic activity in passively sensitized albino rat lungs assessed as inhibition of antigen-induced histamine release at 2.7 x 10^-4 M by fluorometric analysis relative to control; format: functional; procedure, shortened: as §3
Lung [16] = test: Antiallergic activity in passively sensitized albino rat lungs assessed as inhibition of antigen-induced histamine release at 5.3 x 10^-5 M by fluorometric analysis relative to control; format: functional; procedure, shortened: as §3
[17] = Antiallergic activity in passively sensitized rhesus monkey lungs assessed as inhibition of antigen-induced histamine release at 1.3 x 10^-3 M by fluorometric analysis relative to control; format: functional, Macaca mulatta, Lung; procedure, shortened: as §1
[18] = Antiallergic activity in passively sensitized rhesus monkey lungs assessed as inhibition of antigen-induced histamine release at 2.7 x 10^-4 M by fluorometric analysis relative to control; format: functional, Macaca mulatta, Lung; procedure, shortened: as §1
[19] = Antiallergic activity in passively sensitized rhesus monkey lungs assessed as inhibition of antigen-induced histamine release at 5.3 x 10^-5 M by fluorometric analysis relative to control; format: functional, Macaca mulatta, Lung; procedure, shortened: as §1
[20] = Antiallergic activity in passively sensitized rhesus monkey lungs assessed as inhibition of antigen-induced slow reacting substance of anaphylaxis release at 1.3 x 10^-3 M relative to control; format: functional, Macaca mulatta, Lung; procedure, shortened: as §1
[21] = Antiallergic activity in passively sensitized rhesus monkey lungs assessed as inhibition of antigen-induced slow reacting substance of anaphylaxis release at 2.7 x 10^-4 M relative to control; format: functional, Macaca mulatta, Lung; procedure, shortened: as §1
[22] = Antiallergic activity in passively sensitized rhesus monkey lungs assessed as inhibition of antigen-induced slow reacting substance of anaphylaxis release at 5.3 x 10^-5 M relative to control; format: functional, Macaca mulatta, Lung; procedure, shortened: as §1
Lung [23] = test: Antiallergic activity in passively sensitized albino rat lungs assessed as inhibition of antigen-induced histamine release at 1.3 x 10^-3 M by fluorometric analysis relative to control; format: functional; procedure, shortened: as §3

## CC(=O)C1=C(O)/C(=C(\C)Nc2cc(N)cc(O)c2)C(=O)OC1=O.Cl
[1]
  inhibition (INH): 24%
[2]
  inhibition (INH): -0.7%
[3]
  inhibition (INH): 18%
[4]
  inhibition (INH): 5%
Rattus norvegicus [5]
  ED50: 0.5 mg/kg
Rattus norvegicus [6]
  ED50: 8 mg/kg

## CCOC(=O)C(=O)Nc1cc(NC(=O)C(=O)OCC)cc(N/C(C)=C2\C(=O)OC(=O)C(C(C)=O)=C2O)c1
Rattus norvegicus [5]
  ED50: 0.03 mg/kg
Rattus norvegicus [6]
  ED50: 6.5 mg/kg

## CC(=O)C1=C(O)/C(=C(\C)Nc2ccc([N+](=O)[O-])cc2)C(=O)OC1=O
Rattus norvegicus [7]
  inhibition in vivo at 10 mg/kg: 17%

## CC(=O)C1=C(O)/C(=C(\C)Nc2ccc(C)cc2)C(=O)OC1=O
Rattus norvegicus [7]
  inhibition in vivo at 10 mg/kg: 33%

## CC(=O)Nc1ccc(N/C(C)=C2\C(=O)OC(=O)C(C(C)=O)=C2O)cc1
Rattus norvegicus [8]
  inhibition in vivo at 5 mg/kg: 19%

## CC(=O)C1=C(O)/C(=C(\C)N)C(=O)OC1=O
Rattus norvegicus [8]
  inhibition in vivo at 5 mg/kg: 17%

## CC(=O)C1=C(O)/C(=C(\C)Nc2ccc(NC(=O)C(C)C)cc2)C(=O)OC1=O
Lung [9]
  inhibition (INH): 92%
Lung [10]
  inhibition (INH): 60%
Rattus norvegicus [11]
  inhibition in vivo at 0.5 mg/kg: 64%
Rattus norvegicus [12]
  inhibition in vivo at 25 mg/kg: 4%

## COC(=O)c1ccc(N/C(C)=C2\C(=O)OC(=O)C(C(C)=O)=C2O)cc1
Rattus norvegicus [8]
  inhibition in vivo at 5 mg/kg: 6%

## CC(=O)C1=C(O)/C(=C(\C)Nc2cc(O)ccc2N)C(=O)OC1=O
Rattus norvegicus [8]
  inhibition in vivo at 5 mg/kg: 47%

## CCCCC(=O)c1c(O)oc(=O)c(C(=O)CCCC)c1O
Rattus norvegicus [7]
  inhibition in vivo at 10 mg/kg: 69%

## CC(=O)C1=C(O)/C(=C(\C)Nc2ccc(Cl)c(Cl)c2)C(=O)OC1=O
Rattus norvegicus [7]
  inhibition in vivo at 10 mg/kg: 10%

## CCOC(=O)c1ccccc1N/C(C)=C1\C(=O)OC(=O)C(C(C)=O)=C1O
Rattus norvegicus [8]
  inhibition in vivo at 5 mg/kg: 18%

## CC(C)CC(=O)c1c(O)oc(=O)c(C(=O)CC(C)C)c1O
Rattus norvegicus [7]
  inhibition in vivo at 10 mg/kg: 23%

## CC(=O)C1=C(O)/C(=C(\C)Nc2cccc(Cl)c2)C(=O)OC1=O
Rattus norvegicus [7]
  inhibition in vivo at 10 mg/kg: 74%

## CC(=O)C1=C(O)/C(=C(\C)Nc2cc(NS(C)(=O)=O)cc(NS(C)(=O)=O)c2)C(=O)OC1=O
Rattus norvegicus [5]
  ED50: 0.3 mg/kg
Rattus norvegicus [13]
  inhibition in vivo at 50 mg/kg: 9%

## CC(=O)C1=C(O)/C(=C(\C)Nc2ccc(O)c(NC(=O)C(C)C)c2)C(=O)OC1=O
Lung [10]
  inhibition (INH): 78%
Lung [14]
  inhibition (INH): 81%
Rattus norvegicus [5]
  ED50: 0.2 mg/kg
Rattus norvegicus [6]
  ED50: 3.3 mg/kg

## CC(=O)C1=C(O)/C(=C(\C)Nc2cc(NC(=O)C(=O)O)cc(NC(=O)C(=O)O)c2)C(=O)OC1=O
Rattus norvegicus [5]
  ED50: 0.05 mg/kg
Rattus norvegicus [6]
  ED50: 19 mg/kg

## O=C([O-])c1cc(=O)c2c(OCC(O)COc3cccc4oc(C(=O)[O-])cc(=O)c34)cccc2o1.[Na+].[Na+] [CROMOLYN SODIUM]
Lung [15]
  inhibition (INH): 47%
Lung [16]
  inhibition (INH): 32%
[17]
  inhibition (INH): 54%
[18]
  inhibition (INH): 37%
[19]
  inhibition (INH): 11%
[20]
  inhibition (INH): 27%
[21]
  inhibition (INH): 36%
[22]
  inhibition (INH): 24%
Rattus norvegicus [5]
  ED50: 0.9 mg/kg
Lung [23]
  inhibition (INH): 56%

## CC(=O)Nc1cc(NC(C)=O)cc(N/C(C)=C2\C(=O)OC(=O)C(C(C)=O)=C2O)c1
Rattus norvegicus [5]
  ED50: 0.01 mg/kg
Rattus norvegicus [13]
  inhibition in vivo at 50 mg/kg: -1%

## CC(=O)Nc1cc(O)cc(N/C(C)=C2\C(=O)OC(=O)C(C(C)=O)=C2O)c1
[1]
  inhibition (INH): 57%
[2]
  inhibition (INH): 17%
[3]
  inhibition (INH): 22%
[4]
  inhibition (INH): 6%
Rattus norvegicus [5]
  ED50: 0.02 mg/kg
Rattus norvegicus [12]
  inhibition in vivo at 25 mg/kg: 2%
